This passage reports MIC, Stability and inhibition results from ChEMBL document CHEMBL3272149, “Synthesis and antibacterial activity of some derivatives of tolypomycinone. Relationship between structure and activity in ansamycins” (J Med Chem, 1977).

One data set has as its system Escherichia coli. Put plainly: Antibacterial activity against Escherichia coli MC/35 assessed as inhibition of visible growth after 24 hrs by serial dilution method. The data set is classed as functional. To be noted: MC/35, 24 h.
The nature of data set [1]: Stability in simulated intestinal juice at pH 8.3. The data set is classed as ADME. The note with it: simulated gi fluid. The method in brief:
(§1)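 Compound dissolved in simulated gastric juice (pH 1.3) or simulated intestinal juice (pH 8.3). Samples were withdrawn at 1, 2 and 4 h and assayed for residual inhibitory activity against Staphylococcus.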

For data set [2], the system named is Staphylococcus aureus. Put plainly: Antibacterial activity against Staphylococcus aureus 209 P(FDA) assessed as inhibition of visible growth in simulated intestinal juice at pH 8.3 after 1 to 4 hrs by serial dilution method. Type of data set: functional, organism-based. The method, boiled down: as §1
For the next data set, the system named is Klebsiella pneumoniae. Put plainly: Antibacterial activity against Klebsiella pneumoniae Ottaviani assessed as inhibition of visible growth after 24 hrs by serial dilution method. The data set is classed as functional.
Data set [3] is described as follows: Stability in simulated gastric juice at pH 1.3. Type of data set: ADME. The note with it: simulated gi fluid. The method in brief:
as §1

The subject of data set [4] is Staphylococcus aureus. Put plainly: Antibacterial activity against Staphylococcus aureus 209 P(FDA) assessed as inhibition of visible growth after 24 hrs by serial dilution method. Type of data set: functional.
Data set [5] concerns Staphylococcus aureus. Nature of the data set: Antibacterial activity against Staphylococcus aureus 209 P(FDA) assessed as inhibition of visible growth in simulated gastric juice at pH 1.3 after 1 to 4 hrs by serial dilution method. Type of data set: functional, organism-based. The method, boiled down:
as §1

In data set [6] the test system is Salmonella enterica subsp. enterica serovar Paratyphi B. Put plainly: Antibacterial activity against Salmonella paratyphi B 0248 K assessed as inhibition of visible growth after 24 hrs by serial dilution method. The data set is classed as functional. The method, boiled down: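 Broth tube serial dilution in Brain Heart Infusion medium; inoculum 10^6 cells/mL; incubation 24 h at 35 °C; MIC taken as the lowest antibiotic concentration that prevented visible growth.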

Converted amounts (≈) assume the structure as drawn. The source made the active and inactive calls. A value given as a limit tells only on which side of the number the result lay.

In general, MIC refers to the smallest concentration in the dilution series that meets the test's criterion for growth inhibition. With `CO[C@H]1/C=C/O[C@@]2(C)Oc3c(C)c(O)c4c(c3C2=O)C(=O)C(NCCN2CCOCC2)=C(NC(=O)/C(C)=C\C(=O)[C@@H]2C[C@@H]2[C@H](O)[C@@H](C)[C@@H](O)[C@@H](C)[C@H](OC(C)=O)[C@@H]1C)C4=O`, the minimum inhibitory concentration (MIC) in the data set with Escherichia coli was 12 mg/L (≈ 14.3 µM); in the data set on Klebsiella pneumoniae it was 50 mg/L (≈ 59.7 µM); with Staphylococcus aureus [4], < 0.005 mg/L; in data set [6], 12 mg/L (≈ 14.3 µM). Also, the Stability entry in data set [1] and in data set [3] was “Stable” each time. Besides, the inhibition entry in the data set with Staphylococcus aureus [2] and in the data set on Staphylococcus aureus [5] was “Active” each time.
Turning to `CO[C@H]1/C=C/O[C@@]2(C)Oc3c(C)c(O)c4c(c3C2=O)C(=O)C(NCC2CCCO2)=C(NC(=O)/C(C)=C\C(=O)[C@@H]2C[C@@H]2[C@H](O)[C@@H](C)[C@@H](O)[C@@H](C)[C@H](OC(C)=O)[C@@H]1C)C4=O` (stereo not given in full), the MIC in the data set on Escherichia coli turned out to be 6 mg/L (≈ 7.42 µM); in the data set on Klebsiella pneumoniae it was 25 mg/L (≈ 30.9 µM); in the data set on Staphylococcus aureus [4], 0.005 mg/L (≈ 0.00618 µM); in data set [6], 12 mg/L (≈ 14.8 µM).
The matching figures for `CO[C@H]1/C=C/O[C@@]2(C)Oc3c(C)c(O)c4c(c3C2=O)C(=O)C(NCC2CCCN(C)C2)=C(NC(=O)/C(C)=C\C(=O)[C@@H]2C[C@@H]2[C@H](O)[C@@H](C)[C@@H](O)[C@@H](C)[C@H](OC(C)=O)[C@@H]1C)C4=O` (stereo not given in full): 12 mg/L (≈ 14.4 µM), 12 mg/L (≈ 14.4 µM), 0.025 mg/L (≈ 0.0299 µM) and 12 mg/L (≈ 14.4 µM).
The matching figures for `CO[C@H]1/C=C/O[C@@]2(C)Oc3c(C)c(O)c4c(c3C2=O)/C(=N/[C@@H]2CC[C@@H](O)O[C@H]2C)C=C(NC(=O)/C(C)=C\C(=O)[C@@H]2C[C@@H]2[C@H](O)[C@@H](C)[C@@H](O)[C@@H](C)[C@H](OC(C)=O)[C@@H]1C)C4=O`: > 100 mg/L, 100 mg/L (≈ 122 µM), 0.025 mg/L (≈ 0.0304 µM) and > 100 mg/L.
For the compound `CO[C@H]1/C=C/O[C@@]2(C)Oc3c(C)c(O)c4c(O)c(c(/C=N/N5CCN(C)CC5)c(O)c4c3C2=O)NC(=O)/C(C)=C\C=C\[C@H](C)[C@H](O)[C@@H](C)[C@@H](O)[C@@H](C)[C@H](OC(C)=O)[C@@H]1C` [RIFAMPIN], the MIC turned out to be 6 mg/L (≈ 7.29 µM) in the data set on Escherichia coli, 25 mg/L (≈ 30.4 µM) in the data set with Klebsiella pneumoniae, 0.025 mg/L (≈ 0.0304 µM) in the data set on Staphylococcus aureus [4] and 12 mg/L (≈ 14.6 µM) in data set [6].
The corresponding values for `CO[C@H]1/C=C/O[C@@]2(C)Oc3c(C)c(O)c4c(c3C2=O)C(=O)C(NCc2cccnc2)=C(NC(=O)/C(C)=C\C(=O)[C@@H]2C[C@@H]2[C@H](O)[C@@H](C)[C@@H](O)[C@@H](C)[C@H](OC(C)=O)[C@@H]1C)C4=O` are 6 mg/L (≈ 7.35 µM), 25 mg/L (≈ 30.6 µM), < 0.005 mg/L and 12 mg/L (≈ 14.7 µM).
The corresponding values for `CO[C@H]1/C=C/O[C@@]2(C)Oc3c(C)c(O)c4c(c3C2=O)C(=O)C(NCc2ccn(C)c2)=C(NC(=O)/C(C)=C\C(=O)[C@@H]2C[C@@H]2[C@H](O)[C@@H](C)[C@@H](O)[C@@H](C)[C@H](OC(C)=O)[C@@H]1C)C4=O` are 12 mg/L (≈ 14.7 µM), 12 mg/L (≈ 14.7 µM), 0.005 mg/L (≈ 0.00611 µM) and 12 mg/L (≈ 14.7 µM).
For the compound `CO[C@H]1/C=C/O[C@@]2(C)Oc3c(C)c(O)c4c(c3C2=O)C(=O)C(NCCCO)=C(NC(=O)/C(C)=C\C(=O)[C@@H]2C[C@@H]2[C@H](O)[C@@H](C)[C@@H](O)[C@@H](C)[C@H](OC(C)=O)[C@@H]1C)C4=O`, the MIC was 12 mg/L (≈ 15.3 µM) in the data set with Escherichia coli, 25 mg/L (≈ 31.9 µM) in the data set with Klebsiella pneumoniae, 0.025 mg/L (≈ 0.0319 µM) in the data set with Staphylococcus aureus [4] and 12 mg/L (≈ 15.3 µM) in data set [6].
On to `CO[C@H]1/C=C/O[C@@]2(C)Oc3c(C)c(O)c4c(O)c(cc(O)c4c3C2=O)NC(=O)/C(C)=C\C=C\[C@H](C)[C@H](O)[C@@H](C)[C@@H](O)[C@@H](C)[C@H](OC(C)=O)[C@@H]1C` [RIFAMYCIN], for which the MIC in the data set on Escherichia coli is 100 mg/L (≈ 143 µM); in the data set on Klebsiella pneumoniae, 100 mg/L (≈ 143 µM); in the data set with Staphylococcus aureus [4], < 0.005 mg/L; in data set [6], 100 mg/L (≈ 143 µM).
For `CO[C@H]1/C=C/O[C@@]2(C)Oc3c(C)c(O)c4c(c3C2=O)C(=O)C(NCCN(C)C)=C(NC(=O)/C(C)=C\C(=O)[C@@H]2C[C@@H]2[C@H](O)[C@@H](C)[C@@H](O)[C@@H](C)[C@H](OC(C)=O)[C@@H]1C)C4=O`, the MIC was 6 mg/L (≈ 7.54 µM) in the data set on Escherichia coli, 25 mg/L (≈ 31.4 µM) in the data set on Klebsiella pneumoniae, < 0.005 mg/L in the data set on Staphylococcus aureus [4] and 12 mg/L (≈ 15.1 µM) in data set [6].
The matching figures for `CNC1=C2NC(=O)/C(C)=C\C(=O)[C@@H]3C[C@@H]3[C@H](O)[C@@H](C)[C@@H](O)[C@@H](C)[C@H](OC(C)=O)[C@H](C)[C@@H](OC)/C=C/O[C@@]3(C)Oc4c(C)c(O)c(c(c4C3=O)C1=O)C2=O`: 50 mg/L (≈ 67.7 µM), 25 mg/L (≈ 33.8 µM), 0.005 mg/L (≈ 0.00677 µM) and 12 mg/L (≈ 16.2 µM).
The matching figures for `CO[C@H]1/C=C/O[C@@]2(C)Oc3c(C)c(O)c4c(c3C2=O)C(=O)C(NCCCN(C)C)=C(NC(=O)/C(C)=C\C(=O)[C@@H]2C[C@@H]2[C@H](O)[C@@H](C)[C@@H](O)[C@@H](C)[C@H](OC(C)=O)[C@@H]1C)C4=O`: 12 mg/L (≈ 14.8 µM), 50 mg/L (≈ 61.7 µM), 0.025 mg/L (≈ 0.0309 µM) and 12 mg/L (≈ 14.8 µM).
The corresponding values for `CO[C@H]1/C=C/O[C@@]2(C)Oc3c(C)c(O)c4c(c3C2=O)C(=O)C(NCc2ccncc2)=C(NC(=O)/C(C)=C\C(=O)[C@@H]2C[C@@H]2[C@H](O)[C@@H](C)[C@@H](O)[C@@H](C)[C@H](OC(C)=O)[C@@H]1C)C4=O` are 25 mg/L (≈ 30.6 µM), 100 mg/L (≈ 123 µM), 0.005 mg/L (≈ 0.00613 µM) and 12 mg/L (≈ 14.7 µM).
For the compound `CO[C@H]1/C=C/O[C@@]2(C)Oc3c(C)c(O)c4c(c3C2=O)C(=O)C(NCCc2c[nH]cn2)=C(NC(=O)/C(C)=C\C(=O)[C@@H]2C[C@@H]2[C@H](O)[C@@H](C)[C@@H](O)[C@@H](C)[C@H](OC(C)=O)[C@@H]1C)C4=O`, the MIC in the data set on Escherichia coli came out at 50 mg/L (≈ 61.1 µM); in the data set with Klebsiella pneumoniae, 12 mg/L (≈ 14.7 µM); in the data set with Staphylococcus aureus [4], 0.05 mg/L (≈ 0.0611 µM); in data set [6], 12 mg/L (≈ 14.7 µM).
